High-throughput results: PubChem, Broad Institute
T cruzi growth-1: inhibitors of T. cruzi proliferation | T. cruzi beta-gal in NIH3T3, GalScreen luminescence, 90 h | inhibition, % at 8.34 µM | 77,000 compounds, 5.9% hits;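 active means mean inhibition above about 93%, with at least 55% of replicates each passing it, limit read from the data, passing the limit was not always enough; inconclusive means only one of those two conditions holds; inactive means neither condition holds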
IDH1 R132H inh: blocks human IDH1 R132H reductase activity; 70,000 compounds, 0.18% hits; O75874; diaphorase/resazurin fluorescence, 60 min; inhibition, % at 10 µM; in the data active means inhibition above about 34%; inconclusive means no clear call, values can overlap the other calls; inactive means below about 11%
KDM4C inh: KDM4C (human) demethylase inhibition | AID 720574 | GST-KDM4C 2-372, H3K9me3 peptide, LANCE TR-FRET | inhibition, % at 12.5 µM | 96,000 compounds, 0.15% hits;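 active means mean replicate inhibition above about 25%, with at least 55% of replicates also reaching it, limit read from the data, passing the limit was not always enough; inconclusive means only one of those two conditions met; inactive means neither condition met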
Target sequence (Q9H3R0 2-372 limits assumed): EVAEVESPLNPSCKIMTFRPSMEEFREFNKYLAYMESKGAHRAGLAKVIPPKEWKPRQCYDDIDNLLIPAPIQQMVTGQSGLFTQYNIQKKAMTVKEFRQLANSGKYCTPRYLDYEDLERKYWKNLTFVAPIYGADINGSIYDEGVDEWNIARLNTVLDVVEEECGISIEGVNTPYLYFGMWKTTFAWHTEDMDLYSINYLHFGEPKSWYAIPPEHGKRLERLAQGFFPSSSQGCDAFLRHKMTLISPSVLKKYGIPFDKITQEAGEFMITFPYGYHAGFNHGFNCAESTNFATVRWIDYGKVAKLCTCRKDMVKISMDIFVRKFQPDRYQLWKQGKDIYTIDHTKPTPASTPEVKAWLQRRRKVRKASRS
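System – N-terminal GST-fused human GASC-1 (KDM4C) fragment, residues 2-372 · Input – enzyme final amount 10 nM · Technique – LANCE TR-FRET, Eu antibody, ULight-streptavidin, EDTA, ex 340 nm, em 618/671 nm · Medium – HEPES buffer, pH 7.5, plus ascorbate · Incubation – enzyme reaction 30 min, then detection 60 min, both room temperature · Reagent – H3K9me3 peptide with Fe(II)/2OG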
T cruzi growth-2: blocks T. cruzi growth in NIH3T3 host cells. shares compounds with T cruzi growth-1. T. cruzi beta-gal in NIH3T3, GalScreen luminescence, 90 h. inhibition, % at 8.35 µM. 5,600 compounds, 72% hits. AID 651739;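 active means mean replicate inhibition above about 95% and at least 55% of replicates individually reaching it, limit read from the data; inconclusive means only one of the two criteria is met; inactive means neither criterion is met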
T cruzi growth-3: Trypanosoma cruzi proliferation inhibition; 5,600 compounds, 21% hits; T. cruzi beta-gal in NIH3T3, GalScreen luminescence, 90 h; AID 651740; shares compounds with T cruzi growth-1; inhibition, % at 2.09 µM;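 active means mean inhibition above about 95%, with at least 55% of replicates also reaching it, limit read from the data; inconclusive means meets just one of the two conditions; inactive means meets neither condition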
3T3 cytotox: cytotoxicity in mouse NIH/3T3 fibroblasts. shares compounds with T cruzi growth-1. NIH/3T3 viability, CellTiter-Glo ATP luminescence, 90 h. cytotoxicity (signal decrease), % at 8.35 µM. 5,600 compounds, 14% hits. AID 651742;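 active means mean signal decrease across replicates above about 35% based on untreated-well scatter, with enough replicates individually passing, limit read from the data; inconclusive means no rule stated though some were filed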
3T3 cytotox 2: kills mouse NIH/3T3 fibroblasts; shares compounds with T cruzi growth-1; NIH/3T3 viability, CellTiter-Glo ATP luminescence, 90 h; inhibition, % at 24.9 µM; 5,600 compounds, 56% hits;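 active means mean loss of cell viability signal at or above a set limit, and enough replicates individually reaching it; inconclusive means meets only the mean limit or only the replicate share; inactive means meets neither condition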
A number is an active result; . = inactive; ? = inconclusive; / = no result shown. Only a selection was taken, and hits are over-represented in it overall.

SMILES	T cruzi growth-1	IDH1 R132H inh	KDM4C inh	T cruzi growth-2	T cruzi growth-3	3T3 cytotox	3T3 cytotox 2
CN(CC(=O)Nc1ccc(C(N)=O)cc1)S(=O)(=O)c1ccc(F)cc1	/	.	/	/	/	/	/
C[C@@H]1CN([C@@H](C)CO)C(=O)c2cc(NC(=O)Nc3ccc(C(F)(F)F)cc3)ccc2O[C@H]1CN(C)S(=O)(=O)c1cccs1	?	.	.	.	.	?	56.7
O=C(Nc1ccc2c(c1)[C@@H]1C[C@H](CC(=O)N3CCc4ccccc4C3)O[C@H](CO)[C@@H]1O2)Nc1ccccc1F	/	.	.	/	/	/	/
CCCN(C)C[C@@H]1OCCCC[C@@H](C)Oc2ccc(NC(=O)C3CCCCC3)cc2C(=O)N([C@@H](C)CO)C[C@@H]1C	.	.	.	/	/	/	/
CC(C)CC#Cc1ccc([C@H]2[C@@H](CO)N3C(=O)CN(C(=O)NC4CCCC4)C[C@@H]23)cc1	/	/	.	/	/	/	/
COc1ccccc1S(=O)(=O)N1CC[C@@H]2[C@@H](CO)N(C)c3ccc(-c4ccc(C#N)cc4)cc3[C@@H]21	.	/	.	/	/	/	/
C[C@@H]1CCCCO[C@@H](CN(C)S(=O)(=O)c2ccc(Cl)cc2)[C@@H](C)CN([C@@H](C)CO)C(=O)c2cc(NS(=O)(=O)c3ccccc3)ccc2O1	/	/	.	/	/	/	/
CCOc1c(S(=O)(=O)NCc2ccccn2)ccc(Cl)c1Cl	/	.	/	/	/	/	/
COC(=O)c1cccc(COC(=O)c2cc(=O)[nH]c3ccccc23)c1	/	.	/	/	/	/	/
N#C[C@@H]1[C@@H](c2ccc(-c3ccc(F)cc3)cc2)[C@@H](CO)N1C(=O)Cc1ccccc1	.	.	.	/	/	/	/
COc1ccccc1-c1ccc2c(c1)O[C@H](CN(C)S(=O)(=O)c1ccc(F)cc1)[C@@H](C)CN([C@@H](C)CO)S2(=O)=O	103.2	.	.	100.6	.	.	48.1
C[C@H](CO)N1C[C@H](C)[C@H](CN(C)C(=O)Nc2ccccc2F)Oc2cc(-c3ccc(F)cc3)ccc2S1(=O)=O	.	.	.	/	/	/	/
O=C(Nc1cccc(F)c1)N[C@@H]1CC[C@@H](CCNS(=O)(=O)c2cccc(Cl)c2)O[C@H]1CO	.	.	.	/	/	/	/
O=C(C[C@@H]1C[C@H]2c3cc(NC(=O)CC4CC4)ccc3O[C@H]2[C@H](CO)O1)NCc1cccnc1	108.6	.	.	.	.	.	.
C[C@H](O)[C@H](O)[C@@H](O)[C@@H](O)/C=N/NC(=O)CCCCCCC(=O)Nc1ccccc1O	/	.	/	/	/	/	/
O=C(CC1(O)C(=O)Nc2ccccc21)c1ccc(OCC(=O)N2CCOCC2)cc1 (stereo unspecified)	/	.	/	/	/	/	/
CC(C)C#Cc1ccc2c(c1)O[C@H](CN(C)C(=O)C1CCC1)[C@@H](C)CN([C@@H](C)CO)S2(=O)=O	103.5	/	.	111.3	.	.	51.3
N#C[C@H]1[C@H](c2ccc(-c3cncnc3)cc2)[C@@H](CO)N1C(=O)Cc1ccccc1	.	/	.	/	/	/	/
C[C@H](CO)N1C[C@H](C)[C@H](CN(C)S(=O)(=O)c2ccc(F)cc2)Oc2ncc(-c3cccc(C(F)(F)F)c3)cc2C1=O	109	.	.	102	.	42	54
Cc1cc(C)c(NC(=O)CSc2nc(-c3ccccc3)c(-c3ccccc3)[nH]2)c(C)c1	/	.	/	/	/	/	/
N#C[C@H]1[C@@H](c2ccc(C3=CCCCC3)cc2)[C@H](CO)N1S(=O)(=O)c1ccccc1	96.6	/	.	96.7	.	41.0	99.8
COc1cccc(S(=O)(=O)N[C@@H]2CC[C@@H](CCn3cc(-c4ccccn4)nn3)O[C@@H]2CO)c1	108	.	.	.	.	.	.
C[C@@H]1CN([C@H](C)CO)C(=O)c2ccccc2-c2ccccc2CO[C@H]1CN(C)S(=O)(=O)c1cccs1	?	/	.	.	.	.	?
COc1ccc(-c2cn(CC[C@H]3CC[C@@H](NS(=O)(=O)c4ccccc4C)[C@@H](CO)O3)nn2)cc1	107	.	.	103	.	.	.
C[C@H]1CCCCO[C@H](CN(C)S(=O)(=O)c2cccs2)[C@@H](C)CN([C@@H](C)CO)C(=O)c2cc(NC(=O)Nc3ccc(C(F)(F)F)cc3)ccc2O1	99.4	/	.	104.7	109.1	.	.
SMILES	T cruzi growth-1	IDH1 R132H inh	KDM4C inh	T cruzi growth-2	T cruzi growth-3	3T3 cytotox	3T3 cytotox 2
COc1cccc(S(=O)(=O)N2CCCCN3[C@H](C2)[C@H](c2ccc(C#CC4CC4)cc2)[C@@H]3CO)c1	.	/	.	/	/	/	/
CC(C)CC#Cc1ccc2c(c1)O[C@@H](CN(C)C(=O)C1CCCCC1)[C@H](C)CN([C@H](C)CO)S2(=O)=O	114	.	.	100	112	.	104
C[C@H]1CCCCO[C@H](CN(C)Cc2ccncc2)[C@@H](C)CN([C@@H](C)CO)C(=O)c2cc(NS(=O)(=O)c3cccs3)ccc2O1	.	.	.	/	/	/	/
C[C@@H]1CCCCO[C@@H](CN(C)C(=O)c2ccccc2)[C@H](C)CN([C@H](C)CO)C(=O)c2cc(NS(=O)(=O)c3ccc(Cl)cc3)ccc2O1	98.0	/	.	111.3	.	.	.
c1cnc(SCCCCOc2ccc3c(c2)CCC3)nc1	/	.	/	/	/	/	/
Cc1nnc(Sc2ccc(/C=N/NC(=O)c3ccccn3)o2)n1C	/	.	/	/	/	/	/
COc1ccccc1NC(=O)N1C[C@@H](O)COC[C@H]2O[C@H](CC(=O)NCCc3ccncc3)CC[C@@H]21	.	/	.	/	/	/	/
O=C(CSc1nnc(-c2ccccc2)o1)Nc1cccc(Br)c1	/	.	/	/	/	/	/
O=C(C[C@@H]1C[C@H]2c3cc(NS(=O)(=O)c4ccc(F)cc4)ccc3O[C@H]2[C@@H](CO)O1)N1CCc2ccccc2C1	117.4	.	.	.	.	.	.
Cc1ccc(S(=O)(=O)Nc2ccc3c(c2)C(=O)N([C@H](C)CO)C[C@H](C)[C@H](CN(C)S(=O)(=O)c2ccc(F)cc2)OCCCC[C@H](C)O3)cc1	119.7	/	.	102.8	107.0	.	.
O=C(C[C@H]1C[C@@H]2c3cc(NC(=O)CC4CC4)ccc3O[C@@H]2[C@H](CO)O1)NCc1ccc(-c2ccccc2)cc1	103.7	.	.	111.7	.	.	.
O=C(Cn1c(=O)oc2ccccc21)Nc1ccc(S(=O)(=O)N2CCOCC2)cc1	/	.	/	/	/	/	/
Cc1ccc(S(=O)(=O)N(C)c2ccc(C(=O)Nc3cccc(N(C)S(C)(=O)=O)c3)cc2)cc1	/	.	/	/	/	/	/
C[C@@H]1CN([C@H](C)CO)S(=O)(=O)c2ccc(C#Cc3cccc(F)c3)cc2O[C@H]1CN(C)S(=O)(=O)c1cn(C)cn1	.	.	.	/	/	/	/
